Assay results from article PMC11752056 (Chemical Science, 2025).

What was measured:
[1] = molecular target: T1, 14-3-3σ (Homo sapiens, UniProt P31947); experiment: Intact MS conjugation of compound to 14-3-3σ; type: biochemical; conditions: 14-3-3σ : cyclohexenone : NEM 1:10:10, overnight, 10 °C, BTP buffer pH 7
T1 sequence (P31947 1-231 limits assumed): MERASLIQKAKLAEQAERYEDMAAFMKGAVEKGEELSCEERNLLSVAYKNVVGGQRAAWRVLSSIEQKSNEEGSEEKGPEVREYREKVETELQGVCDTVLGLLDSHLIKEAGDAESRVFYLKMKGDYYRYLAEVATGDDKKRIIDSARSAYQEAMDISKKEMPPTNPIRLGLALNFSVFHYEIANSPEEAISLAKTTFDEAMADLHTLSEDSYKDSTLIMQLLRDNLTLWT
Outline: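 Recombinant full-length 14-3-3σ (8 μM) was incubated overnight with 10 eq. (80 μM) of compound, with or without peptide, in 20 mM BTP buffer at pH 7 and 10 °C. Protein species (unmodified, conjugated, crosslinked) were read from deconvoluted intact mass spectra and expressed as percentage conjugation or crosslinking.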

[2] = L-cysteine–maleimide conjugation; cited from earlier work
[3] = molecular target: the peptide panel (mutated B-Raf peptides: +5 mutants and histidine scan); experiment: fluorescence polarisation

Molecule: CCN1C(=O)C=CC1=O [NEM, N-ethylmaleimide]
- conjugate formed on co-incubation of cyclohexenone and NEM [1]: exclusively the 14-3-3σ–NEM conjugate

Molecule: O=C1C=CC(=O)N1 [maleimide]
- reaction rate (k2) [2]: 17.6 ± 0.9 × 10^3 M^−1 s^−1

B1: 14-3-3σ (natural protein)
chain: T1 sequence (P31947 1-231 limits assumed)
- Kd [3]: 1.8 to 135 µM
